Measurements from article PMC8740777 (The FASEB Journal, 2022).

What was measured:
[1] = system: Human primary astrocytes; assay: Ca2+ mobilization assay, agonistic application; format: cell-based; conditions: for effect on intracellular Ca2+ mobilization as agonist: Fig. 2A, agonistic application
Procedure, shortened: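 Human primary astrocytes were plated at 10 000 cells/well in 384-well plates (day 0), switched to FreeStyle 293 expression medium on day 1 for 18 h, then loaded with FLIPR Calcium 4 dye for 1 h […]. Intracellular Ca2+ was monitored kinetically across a concentration series up to 30 µM, and logEC50 was taken from concentration-response curves.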

[2] = system: Human primary astrocytes; assay: Ca2+ mobilization assay, functional antagonism; format: cell-based; conditions: 18 h pretreatment, Fig. 2B,C
Procedure, shortened: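 Astrocytes were pretreated overnight (18 h) with 1 or 10 µM test compound, then loaded with calcium dye for 1 h without compound before S1P stimulation, with Ca2+ mobilization recorded. Inhibition was assessed against 10 µM S1P. Mean ± SD, n = 4, pooled from three independent experiments.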

[3] = system: Human primary astrocytes; assay: cAMP AlphaScreen assay, Gαi-coupled agonist mode; format: cell-based; conditions: Fig. 2D, 10 µM FSK
Procedure, shortened: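 Primary human astrocytes suspended in HBSS with 0.5 mM IBMX, 5 mM HEPES and 0.1% BSA, 5000 cells/well. Compound added with 10 µM forskolin (final), 30 min at room temperature. Lysis buffer (pH 7.4) carried biotin-cAMP/donor beads, then 1 h dark. AlphaScreen read: excitation 680 nm, emission 570 nm. Baseline-corrected, normalized to S1P, three-parameter curve fit. Mean ± SD, n = 3–5 over three experiments.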

[4] = system: Human primary astrocytes; assay: cAMP AlphaScreen assay, functional antagonism; format: cell-based; conditions: 10 µM, 18 h pretreatment
Procedure, shortened: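 Astrocytes were pretreated 18 h with 10 µM test compound, then resuspended in HBSS with 0.5 mM IBMX, 5 mM HEPES and 0.1% BSA at 5000 cells/well. Cells were stimulated with S1P plus 10 µM forskolin for 30 min at room temperature. cAMP was read by AlphaScreen after 1 h dark incubation with donor beads in lysis buffer. Data were baseline-corrected, normalized to S1P response and fitted with three-parameter curves. Mean ± SD, n = 3–4.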

[5] = target: T1, S1P1 (Homo sapiens, UniProt P21453); assay: compensated interferometric reader; format: binding
Procedure, shortened: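 Nanovesicles were made by sonicating C6 glioblastoma cells overexpressing HA-tagged human S1P1, with vector-transfected C6 cells as control. Vesicles were incubated 1 h with increasing test compound concentrations. Compensated interferometric reader signal was read against a reference of compound without vesicles. Specific binding was taken as S1P1-vesicle signal minus control-vesicle signal.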

[6] = target: T1, S1P1; assay: S1PR internalization assay, short-term; format: cell-based; conditions: 1 µM, 1 h, FCM, normalized to vehicle
Procedure, shortened: (§1)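 C6 glioblastoma cells stably expressing an HA-tagged human S1P receptor subtype, grown in high-glucose DMEM with 10% FBS and penicillin–streptomycin. Test compound or S1P (1 µM) applied for 1 h. Surface receptor stained with anti-HA (clone 3F10), then PE anti-rat IgG, and read by flow cytometry. Vector-transfected C6 cells served as negative control. Levels normalized to vehicle; n = 4 from two independent experiments.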

[7] = target: S1P2 (Homo sapiens, UniProt O95136); assay: S1PR internalization assay, short-term; format: cell-based; conditions: 1 µM, 1 h, FCM, normalized to vehicle
Procedure, shortened: as §1

[8] = target: S1P3 (Homo sapiens, UniProt Q99500); assay: S1PR internalization assay, short-term; format: cell-based; conditions: 1 µM, 1 h, FCM, normalized to vehicle
Procedure, shortened: as §1

[9] = target: T2, S1P4 (Homo sapiens, UniProt O95977); assay: S1PR internalization assay, short-term; format: cell-based; conditions: 1 µM, 1 h, FCM, normalized to vehicle
T2 sequence (O95977 1-384): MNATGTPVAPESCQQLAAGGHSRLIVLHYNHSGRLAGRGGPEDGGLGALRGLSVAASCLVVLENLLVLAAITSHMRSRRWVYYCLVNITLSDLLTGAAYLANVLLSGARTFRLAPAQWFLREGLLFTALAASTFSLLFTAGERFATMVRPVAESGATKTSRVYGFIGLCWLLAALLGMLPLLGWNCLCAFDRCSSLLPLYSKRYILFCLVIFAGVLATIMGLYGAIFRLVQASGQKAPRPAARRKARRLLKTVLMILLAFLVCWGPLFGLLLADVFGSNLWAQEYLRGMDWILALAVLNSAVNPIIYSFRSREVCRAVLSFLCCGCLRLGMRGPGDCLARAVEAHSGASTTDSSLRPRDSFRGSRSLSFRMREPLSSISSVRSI
Procedure, shortened: as §1

[10] = target: S1P5 (Homo sapiens, UniProt Q9H228); assay: S1PR internalization assay, short-term; format: cell-based; conditions: 1 µM, 1 h, FCM, normalized to vehicle
Procedure, shortened: as §1

[11] = target: T1, S1P1; assay: S1P1 internalization, wash-out experiment in S1P1-C6 cells; format: cell-based; conditions: 1 µM for 4 h, 18 h compound-free medium, FCM
[12] = target: S1P1‐EGFP fusion construct (Homo sapiens, UniProt P21453); assay: S1P1-EGFP internalization imaging in human primary astrocytes; format: cell-based; conditions: 1 µM, 1 h
[13] = system: Human primary astrocytes; assay: Single-cell RNA-seq of cytokine-stimulated astrocytes; format: cell-based; conditions: 1 µM; for number of DEGs, cytokines + ponesimod vs cytokines: total
Procedure, shortened: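 Primary human astrocytes (500 000 cells per 6 cm dish) received a cytokine mix (TNF-α, IFN-γ, IL-17, IL-1β, IL-6; 25 ng/ml each) ± 1 µM test compound for 24 or 48 h. 10x Chromium 3′ v3 capture targeted 10 000 cells, with NovaSeq sequencing and GRCh38 alignment. Data were normalized by regularized negative binomial regression and SNN-clustered. MAST DEGs: FDR p < .05, log2FC > 1.1. A fibroblast/pericyte cluster was excluded.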

[14] = system: cuprizone‐induced demyelination; assay: cuprizone-induced demyelination, preventative paradigm; format: in vivo, C57BL/6J mice; conditions: 30 mg/kg b.i.d. oral during 5 weeks 0.2% cuprizone
Procedure, shortened: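 Male C57BL/6J mice (8 weeks old) received 0.2% cuprizone diet for 5 weeks with concurrent oral test compound, 30 mg/kg suspension in 0.25% methylcellulose/0.05% polysorbate 80, twice daily 8 h apart. Brains were perfusion-fixed in 10% NBF and cryoprotected, then cut into 30 µm coronal sections. Sections were stained with Black Gold II and immunostained for Olig2 and Iba1. Signal was quantified in a constant ROI in the midline corpus callosum or cingulum.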

[15] = system: cuprizone‐induced demyelination; assay: cuprizone model, therapeutic paradigm; format: in vivo, C57BL/6J mice; conditions: 30 mg/kg
[16] = system: S1P1; conditions: cited from earlier work
[17] = system: MS fatigue; conditions: OPTIMUM Phase 3 study; cited from earlier work

T1 sequence (P21453 whole entry): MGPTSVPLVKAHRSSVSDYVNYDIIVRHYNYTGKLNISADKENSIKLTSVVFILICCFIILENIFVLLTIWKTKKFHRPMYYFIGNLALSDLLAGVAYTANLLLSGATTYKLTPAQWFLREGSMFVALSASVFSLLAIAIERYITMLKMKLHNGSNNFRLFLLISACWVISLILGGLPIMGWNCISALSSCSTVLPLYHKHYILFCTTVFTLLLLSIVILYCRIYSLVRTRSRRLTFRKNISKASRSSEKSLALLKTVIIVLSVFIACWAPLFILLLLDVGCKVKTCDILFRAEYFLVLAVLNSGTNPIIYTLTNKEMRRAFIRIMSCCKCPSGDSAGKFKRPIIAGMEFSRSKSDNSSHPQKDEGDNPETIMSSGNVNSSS
Chain of S1P2 (O95136 whole entry): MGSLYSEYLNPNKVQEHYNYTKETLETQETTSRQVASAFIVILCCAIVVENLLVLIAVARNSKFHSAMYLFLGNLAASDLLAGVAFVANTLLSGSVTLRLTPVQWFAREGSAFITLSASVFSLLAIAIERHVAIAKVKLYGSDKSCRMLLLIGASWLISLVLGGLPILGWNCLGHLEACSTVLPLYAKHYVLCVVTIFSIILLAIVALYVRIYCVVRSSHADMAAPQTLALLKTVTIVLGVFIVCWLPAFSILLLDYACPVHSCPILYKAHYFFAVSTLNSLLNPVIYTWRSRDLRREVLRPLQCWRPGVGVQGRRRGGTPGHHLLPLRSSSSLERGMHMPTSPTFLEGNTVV
Chain of S1P3 (Q99500 whole entry): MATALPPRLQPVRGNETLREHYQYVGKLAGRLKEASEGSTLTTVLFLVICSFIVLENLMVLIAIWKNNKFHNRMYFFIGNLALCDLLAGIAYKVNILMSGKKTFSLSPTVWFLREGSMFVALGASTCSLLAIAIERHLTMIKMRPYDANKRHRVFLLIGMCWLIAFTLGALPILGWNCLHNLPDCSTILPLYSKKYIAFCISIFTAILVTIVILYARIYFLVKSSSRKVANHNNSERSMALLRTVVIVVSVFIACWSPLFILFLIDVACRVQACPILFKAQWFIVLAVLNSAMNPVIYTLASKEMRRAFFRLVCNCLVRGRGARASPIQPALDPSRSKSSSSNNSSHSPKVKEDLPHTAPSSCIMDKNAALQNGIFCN
Chain of S1P5 (Q9H228 whole entry): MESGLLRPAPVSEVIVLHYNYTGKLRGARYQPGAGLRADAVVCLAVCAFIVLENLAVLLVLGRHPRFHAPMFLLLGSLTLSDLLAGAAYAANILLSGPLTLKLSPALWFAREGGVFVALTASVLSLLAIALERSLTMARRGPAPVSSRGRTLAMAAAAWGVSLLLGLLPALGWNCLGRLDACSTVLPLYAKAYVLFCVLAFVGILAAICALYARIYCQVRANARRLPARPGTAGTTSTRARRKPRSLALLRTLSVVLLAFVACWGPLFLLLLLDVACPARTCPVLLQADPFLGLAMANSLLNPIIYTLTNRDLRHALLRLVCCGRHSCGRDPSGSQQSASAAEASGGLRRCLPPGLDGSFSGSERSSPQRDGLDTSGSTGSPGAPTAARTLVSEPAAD
Chain of S1P1‐EGFP fusion construct (P21453 whole entry, the tested form may be a part): as the sequence (P21453 whole entry) above

CCCCCCCCc1ccc(CC[C@](N)(CO)COP(=O)(O)O)cc1 [Fingolimod-P, fingolimod phosphate]
effect on intracellular Ca2+ mobilization as agonist [1]: none of the S1PR modulators (ponesimod, siponimod, ozanimod, or fingolimod‐P) affected intracellular Ca^2+ mobilization
inhibition of S1P-induced Ca2+ mobilization (functional antagonism) [2]: minor
effect on inhibiting cAMP production as agonists [3]: Neither ponesimod nor fingolimod‐P showed any effect
effect on S1P-induced cAMP inhibition (functional antagonism) [4]: right shift of cAMP‐inhibitory curves

CCc1cc(/C(C)=N/OCc2ccc(C3CCCCC3)c(C(F)(F)F)c2)ccc1CN1CC(C(=O)O)C1 [Siponimod]
Kd [5]: 0.8 ± 0.97 nM
effect on intracellular Ca2+ mobilization as agonist [1]: none of the S1PR modulators (ponesimod, siponimod, ozanimod, or fingolimod‐P) affected intracellular Ca^2+ mobilization
inhibition of S1P-induced Ca2+ mobilization (functional antagonism) [2]: minor

CC(C)Oc1ccc(-c2nc(-c3cccc4c3CC[C@@H]4NCCO)no2)cc1C#N [Ozanimod]
effect on intracellular Ca2+ mobilization as agonist [1]: none of the S1PR modulators (ponesimod, siponimod, ozanimod, or fingolimod‐P) affected intracellular Ca^2+ mobilization
inhibition of S1P-induced Ca2+ mobilization (functional antagonism) [2]: blocked S1P‐induced Ca^2+ mobilization in a concentration‐dependent manner

CCCCCCCCCCCCC/C=C/[C@@H](O)[C@@H](N)COP(=O)(O)O [S1P, Sphingosine 1‐phosphate]
cell surface expression of S1P1 [6]: significantly reduced cell surface expression
cell surface expression of S1P2 [7]: significantly reduced cell surface expression
cell surface expression of S1P3 [8]: significantly reduced cell surface expression
cell surface expression of S1P4 [9]: relatively less responsive
cell surface expression of S1P5 [10]: significantly reduced cell surface expression
cell surface expression of S1P1 after wash-out [11]: recycled to the cell surface
EC50 ([1]; Homo sapiens, Astrocyte, read-out: logEC50, intracellular Ca2+ response (converted)): 93.1 nM

CCC/N=C1\S/C(=C\c2ccc(OC[C@H](O)CO)c(Cl)c2)C(=O)N1c1ccccc1C [Ponesimod]
Kd [5]: 2.09 ± 0.27 nM
cell surface expression of S1P1 [6]: only reduced the cell surface expression of S1P1
cell surface expression of S1P2 [7]: remained unchanged
cell surface expression of S1P3 [8]: remained unchanged
cell surface expression of S1P4 [9]: remained unchanged
cell surface expression of S1P5 [10]: remained unchanged
cell surface expression of S1P1 after wash-out [11]: reduced cell surface expression of S1P1 for a sustained period of time
S1P1 internalization (S1P1-EGFP imaging) [12]: rapid S1P1 internalization
Ca2+ signal at highest concentration ([1]; 30 µM, Figure S1): induced a Ca^2+ signal only at the highest concentration
effect on intracellular Ca2+ mobilization as agonist [1]: none of the S1PR modulators (ponesimod, siponimod, ozanimod, or fingolimod‐P) affected intracellular Ca^2+ mobilization
inhibition of S1P-induced Ca2+ mobilization (functional antagonism) [2]: blocked S1P‐induced Ca^2+ mobilization in a concentration‐dependent manner
effect on inhibiting cAMP production as agonists [3]: Neither ponesimod nor fingolimod‐P showed any effect
effect on S1P-induced cAMP inhibition (functional antagonism) [4]: effectively blocked S1P‐induced cAMP inhibition
common DEGs: upregulated by cytokines and downregulated by ponesimod ([13]; 24 and 48 h): 2432 DEGs
number of downregulated DEGs, cytokines + ponesimod vs cytokines ([13]; 24 h): 4031
number of upregulated DEGs, cytokines + ponesimod vs cytokines ([13]; 24 h): 34
number of DEGs, cytokines + ponesimod vs cytokines ([13]; 24 h): 4065 DEGs
number of downregulated DEGs, cytokines + ponesimod vs cytokines ([13]; 48 h): 822
number of upregulated DEGs, cytokines + ponesimod vs cytokines ([13]; 48 h): 130
cellular distribution on UMAP, ponesimod alone ([13]; 48 h, no cytokines): highly overlapping cellular distribution as compared to controls
number of DEGs, cytokines + ponesimod vs cytokines ([13]; 48 h): 952 DEGs
expression of S1PR1, S1PR2 and S1PR3 ([13]; cytokine-enhanced expression): suppressed
FOS expression ([13]; cytokine-stimulated astrocytes): significantly inhibited FOS expression
metallothionein (MT) gene expression in Cluster 8 ([13]; cytokine-stimulated astrocytes): significantly downregulated
proliferating astrocyte clusters (Clusters 6, 9, and 12) ([13]; cytokine-stimulated astrocytes): blocked decreases in proliferating astrocyte clusters
cellular fractions of reactive astrocyte clusters ([13]; cytokine-stimulated astrocytes, Clusters 3, 8, 10, 11, 15): selectively decreased the cellular fractions of Clusters 8, 10, and 15
GFAP+ astrocytes in the CC [14]: increased in the CC
GFAP+ astrocytes in the cingulum [14]: tended to decrease in the cingulum
Iba1+ microglia in the cingulum [14]: significantly decreased
demyelination in the cingulum (black gold II staining) [14]: protected mice from demyelination in the cingulum
number of Olig2+ oligodendrocytes in CC and cingulum [14]: increased
remyelination after cuprizone diet cessation ([15]; prolonged treatment (3 weeks)): significantly enhanced remyelination in the cingulum
remyelination after cuprizone diet cessation ([15]; short-term treatment (1 week)): did not show any beneficial effects
selectivity for S1P1 as compared to other S1PRs [16]: > 10 fold
MS fatigue, secondary endpoint [17]: achieved a novel secondary endpoint of reduced MS fatigue
